Screens: PubChem BioAssay, several laboratories
Rin1-Abl PPI inh = inhibitors of human Rin1-Abl protein interaction; P00519+Q13671; TR-FRET Rin1/Abl binding, biochemical; inhibition, % at 7.35 µM; actives 0.4% (n = 360,000); in the data active = inhibition above about 5%, passing the limit was not always enough
GRK2 inh = human GRK2 inhibition via aptamer displacement | bead flow cytometry, FAM-aptamer displacement from GRK2 | inhibition of aptamer binding, % at 10 µM | actives 0.59% (n = 330,000);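 active = inhibition of aptamer binding above 40%, roughly 3 SD of noise, on plates passing a quality check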;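 note: median bead fluorescence of bound FAM aptamer so fluorescent compounds give negative values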
SKN-1 block = blocks SKN-1 activity in C. elegans | C. elegans VP596 Pgst-4::GFP/RFP ratio, acrylamide-induced, 24 h | inhibition, % at 21.8 µM | actives 0.49% (n = 360,000) | AID 624304;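 active = interference check ratio from 0.5 to 1.5 plus GFP to RFP signal ratio inhibition reaching or exceeding a fixed threshold, cut at about 30% in these data, passing the limit was not always enough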
T cell modulator = T cell immune modulators affecting CD8 T cell-vesicle binding; 2C CD8+ T cell-vesicle binding, flow cytometry; active compounds read low; response (vesicle binding), % at 7 µM; actives 0.068% (n = 330,000); AID 2052;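 active = response, share of CD8 T cells binding vesicles, and their 90th percentile fluorescence all below set limits, cut at about 80% in these data, passing the limit was not always enough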;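 note: values below 100% mean blocked vesicle binding to the CD8+ T cells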
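material = purified 2C TCR transgenic mouse naive CD8+ T cells | controls = Unloaded micro-vesicles (low), QL9 vesicles with 0.7% DMSO (high) | detection = cytometric PE anti-B7-1 and Alexa647 anti-CD8 signals after 1% paraformaldehyde fixation | incubation = binding step 1.5 h, 37 °C, antibody labelling 20 min, ice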
Rce1 inhib = yeast Ras-converting enzyme inhibition; yeast membranes, quenched prenylated peptide cleavage fluorescence; calls only; actives 0.27% (n = 290,000);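 active = fall in fluorescence gain of 50% or more versus controls, with final raw signal at or below 3038400; inconclusive = same 50% fall but final raw signal above 3038400; inactive = fall in fluorescence gain under 50%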;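 note: plate controls were neutral control wells for no effect and wells lacking membranes for full effect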
Target sequence (Q03530 whole entry, looked up): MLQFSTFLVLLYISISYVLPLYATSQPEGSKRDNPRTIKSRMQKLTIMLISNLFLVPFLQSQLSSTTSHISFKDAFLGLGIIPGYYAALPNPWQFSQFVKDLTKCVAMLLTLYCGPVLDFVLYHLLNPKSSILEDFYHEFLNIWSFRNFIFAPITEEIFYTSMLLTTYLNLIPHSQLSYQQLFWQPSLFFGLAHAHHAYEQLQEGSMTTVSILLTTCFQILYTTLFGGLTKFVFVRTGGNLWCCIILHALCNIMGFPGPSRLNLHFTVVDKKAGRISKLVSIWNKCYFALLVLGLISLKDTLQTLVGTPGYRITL
Myeloid diff 2 = compounds promoting myeloid differentiation | ER-HoxA9 myeloid progenitors, lysozyme-GFP differentiation, flow cytometry | calls only at 10 µM | actives 1% (n = 360,000) | AID 624256;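 active = normalized GFP-positive differentiation at or above the plate's own cutoff, the solvent-only control mean plus 3 SD; inconclusive = no clear call, values can overlap the other calls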;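 note: cells exposed to compound for four days before flow analysis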
GRK2 CP1 = confirmation of human GRK2 inhibitors displacing RNA aptamer; bead-bound GRK2, FAM-aptamer displacement, flow cytometry; shares compounds with GRK2 inh; aptamer displacement, % at 10 µM; actives 4% (n = 2,000);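 active = aptamer displacement above 40%, near three times the noise of non-fluorescent compounds, on plates passing quality checks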;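 note: negative values mostly reflect intrinsic compound fluorescence rather than true enhancement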
FAM quench CP1 = quenches fluorescent RNA aptamer, GRK2 hit artifact; shares compounds with GRK2 inh; Carboxyfluorescein RNA aptamer on beads, flow cytometry quenching; active compounds read low; fluorescence response (% of DMSO), % at 10 µM; 2,000 tested, under 10 active; AID 504580;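 active = compounds that quench the bead-bound fluorescent RNA probe, cutting fluorescence to under half of the solvent control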;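 note: counterscreen run without GRK2 so only probe quenching by compound is measured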
GRK2 confirm 2 = confirmation of human GRK2 inhibitors binding RNA aptamer site; 360 tested, under 10 active; AID 504782; inhibition of aptamer binding, % at 10 µM; shares compounds with GRK2 inh; bead-bound GRK2, FAM-aptamer displacement, flow cytometry;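 active = inhibition of aptamer binding above 40%, about triple the noise seen with nonglowing compounds, on plates passing quality control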;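 note: negative values mostly come from compounds that fluoresce themselves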
FAM quench SP = aptamer fluorescence quenching in GRK2 counter-screen; shares compounds with GRK2 inh; carboxyfluorescein RNA aptamer beads, flow cytometry quenching; active compounds read low; fluorescence response vs DMSO, % at 10 µM; 360 tested, under 10 active; AID 588494;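 active = response vs DMSO under 50%, meaning signal dropped by over half, treated as fluorescence quencher; inconclusive = no clear call, values can overlap the other calls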;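 note: labelled aptamer on streptavidin beads without GRK2 as a quench counter-screen; 100% = bead fluorescence of DMSO wells and lower means quenching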
Active calls of the source: *; i = inactive; ? = inconclusive; / = no result given. Only some compounds are listed: those with a hit (about 2.6% of all), similar ones and a draw of the others.

SMILES	Rin1-Abl PPI inh	GRK2 inh	SKN-1 block	T cell modulator	Rce1 inhib	Myeloid diff 2	GRK2 CP1	FAM quench CP1	others
CN1C(=O)N(CC(=O)c2ccc3c(c2)OCO3)C(=O)C12CCCCC2	1	/	15	/	/	i	/	/
CCOC(=O)C1CC2=C(CCCC2=O)NC1=O (centres undefined)	-1	/	-8	/	/	i	/	/
CCOC(=O)CSc1nnc(CSc2nc3sc4c(c3c(=O)[nH]2)CCC4)n1C	-1	67*	-6	436	/	i	1	101
CC(Oc1ccccc1)C(=O)N1CCN(c2ccc(N3CCOCC3)nn2)CC1 (centres undefined)	6	2	1	393	i	i	-1	106
CC(=O)N1CCN(C(=O)c2cccc(S(=O)(=O)NCc3ccccc3)c2)CC1	1	0	-6	220	i	i	/	/
CCc1cc(-c2nnn(CCC3COCCO3)c2CC)cc(CC)c1-c1cn(CCc2c[nH]c3ccccc23)nn1 (centres undefined)	1	/	4	/	/	i	/	/
O=C(Nc1cccc(S(=O)(=O)NC2=NCCC2)c1)C1CC(=O)N(c2ccc3c(c2)OCCO3)C1 (centres undefined)	3	1	-8	628	i	?	2	97
COc1ccc(-c2cc(C(=O)Nc3cc(OC)cc(C(=O)Nc4cccc(C(F)(F)F)c4)c3)[nH]n2)cc1	-2	0	0	239	i	i	-1	97
CN(C)c1ccc(CC(=O)N2CCCC(c3cc(C(=O)Nc4ccc(F)c(Cl)c4)no3)C2)cc1 (centres undefined)	-2	/	-17	/	/	i	/	/
CCOc1ccccc1C(=O)N[C@H](C(=O)Nc1nc2c(s1)CCCC2)C(C)C	5	43*	22	563	i	i	1	97
CC(C)C[C@@H]1CC2=C(C(=O)OC(C)(C)O2)[C@H](CCc2ccccc2)O1	/	/	6	/	/	i	/	/
CC(C)NC(=O)CC1(C(=O)NCc2ccc(Cl)cc2)CCCC1	3	50*	28	i	i	i	/	/	GRK2 confirm 2=-1;FAM quench SP=104
C(=C\c1ccccc1)/CN1CCN(C(c2ccnc3ccccc23)c2nnnn2-c2ccc3c(c2)OCCO3)CC1 (centres undefined)	2	/	0	/	/	i	/	/
CN(C(=O)c1ccc(N2CCCCC2)c([N+](=O)[O-])c1)C1CCS(=O)(=O)C1 (centres undefined)	0	21	5	342	/	i	-3	105
CC1(C)COCN1S(=O)(=O)c1ccc(C(=O)Nc2nnc(-c3ccc(Cl)s3)o2)cc1	/	3	/	435	i	/	/	/
Cc1ccccc1N1CC(C(=O)N2CCCCCC2)CC1=O (centres undefined)	-4	65*	12	150	i	i	-2	98
Cc1ccsc1C(=O)OCC(=O)c1cc(C)n(C)c1C	1	46*	4	411	/	i	/	/	GRK2 confirm 2=12;FAM quench SP=?
OCC1(CCCc2ccccc2)CCN(Cc2cnc(N3CCOCC3)s2)CC1	-2	0	-4	219	i	i	-2	94
C[C@@H]1CN([C@@H](C)CO)C(=O)c2c(c3ccccc3n2C)-c2ccccc2CO[C@H]1CN(C)C(=O)[C@H](Cc1ccccc1)N(C)C	1	/	12	/	/	i	/	/
CCCC(=O)Nc1sc2c(c1C#N)CC(C)(C)NC2(C)C	-3	0	1	279	i	i	/	/
CCOc1ccccc1NC(=O)c1cc(C(=O)c2cc(Br)ccc2O)coc1=N	0	0	-2	168	i	i	/	/
O=C(COc1ccc(Cl)cc1)Nc1cccc(-c2ccc(N3CCOCC3)nn2)c1	1	0	3	219	i	i	4	100
CCN(CCNC(=O)C1CCN(c2nnc(-n3cccc3)s2)CC1)c1ccccc1	-3	2	-5	239	i	i	1	97
CCOC(=O)C1=C(C)Nc2nc(SCc3cccnc3)nn2C1c1ccc(OC)cc1 (centres undefined)	0	55*	9	60	i	i	2	100
